This passage reports EC50 and Ki results from ChEMBL document CHEMBL4257555, “Small molecule cores demonstrate non-competitive inhibition of lactate dehydrogenase” (Medchemcomm, 2018).

Test [1] concerns the target T1, L-lactate dehydrogenase B chain (Sus scrofa, UniProt P00336). In words: Inhibition of porcine heart LDH using pyruvate as substrate and NADH as cofactor measured after 2 hrs by stopped-flow spectrometric method. In a few lines:
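Stopped-flow assay of pig heart LDH (5 nN) with 100 μM NADH and 300 μM pyruvate in 100 mM sodium phosphate pH 7.2 at 37 °C, after 2 h inhibitor preincubation at 4 °C. A340 initial rates averaged over five shots and normalised to uninhibited activity. EC50 from a four-parameter fit with min, max, EC50 and Hill coefficient refined.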

Test [2] deals with T1, L-lactate dehydrogenase B chain. In words: Non-competitive inhibition of porcine heart LDH using varying levels of pyruvate as substrate and NADH as cofactor measured after 2 hrs by double reciprocal lineweaver-burk plot analysis.

For orientation: EC50 means the midpoint of the concentration-response curve. The low end stands for a more potent agent, the high end for a less potent agent. The Ki is the equilibrium dissociation constant of an inhibitor or competing ligand from its target. The low end stands for a stronger hold on the target, the high end for a looser hold on the target.

T1 sequence (P00336 whole entry): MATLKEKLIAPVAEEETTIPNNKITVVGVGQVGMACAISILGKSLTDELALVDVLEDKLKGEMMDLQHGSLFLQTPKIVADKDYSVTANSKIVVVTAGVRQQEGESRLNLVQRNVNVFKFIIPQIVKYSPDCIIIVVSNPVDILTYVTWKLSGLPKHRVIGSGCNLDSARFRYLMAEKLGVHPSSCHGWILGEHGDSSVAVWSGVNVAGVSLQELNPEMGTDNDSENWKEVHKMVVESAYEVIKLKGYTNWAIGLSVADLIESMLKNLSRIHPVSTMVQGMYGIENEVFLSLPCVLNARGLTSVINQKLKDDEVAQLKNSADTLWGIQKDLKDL

The molecule `NC(=O)c1cc(O)cc(O)c1` registered a concentration giving a half-maximal response (EC50) in test [1] of 712 µM. This molecule also displayed an inhibitory constant (Ki) in test [2] of 355 µM.
Taken in the same sequence, the figures for `CC(=O)Nc1cccc(O)c1` [METACETAMOL] were 78 µM and 498 µM.
